In ChEMBL document CHEMBL1135628, “Potent and long-acting corticotropin releasing factor (CRF) receptor 2 selective peptide competitive antagonists” (J Med Chem, 2002) one finds IC50 data, which are given here for eight compounds.

Test [1] concerns the target Corticotropin-releasing factor receptor 2 (Mus musculus) (UniProt Q60748). The test can be described thus: Inhibition of recombinant mouse corticotropin releasing factor receptor 2 beta (CRF2beta) assayed using nonselective [125I]-labeled agonist [Tyr0,Glu1,Nle17]-sauvagine as radioligand.
In test [2] the target is T1, Corticotropin-releasing factor receptor 1 (Homo sapiens, UniProt P34998).
T1 sequence (P34998 whole entry): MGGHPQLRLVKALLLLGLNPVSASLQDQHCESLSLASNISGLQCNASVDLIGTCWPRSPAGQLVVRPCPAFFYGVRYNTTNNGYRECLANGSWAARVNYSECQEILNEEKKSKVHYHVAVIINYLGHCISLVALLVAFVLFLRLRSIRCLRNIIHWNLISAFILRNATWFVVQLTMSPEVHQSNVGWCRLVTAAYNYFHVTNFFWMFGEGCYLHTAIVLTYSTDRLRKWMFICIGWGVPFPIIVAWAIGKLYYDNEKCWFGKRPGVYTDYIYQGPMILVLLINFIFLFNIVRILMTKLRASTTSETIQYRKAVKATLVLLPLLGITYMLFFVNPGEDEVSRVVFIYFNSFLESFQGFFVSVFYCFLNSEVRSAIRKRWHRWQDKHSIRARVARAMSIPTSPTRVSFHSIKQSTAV
Put plainly: Inhibition of recombinant corticotropin releasing factor receptor 1 assayed using nonselective [125I]-labeled agonist [Tyr0,Glu1,Nle17]-sauvagine. The procedure, abridged:
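Crude plasma membranes from stable CHO lines expressing hCRF1 or mCRF2β, stored in 10% sucrose at -80 °C. Incubated 90 min at room temperature, then washed and filtered. IC50 taken from one representative assay, repeated at least twice.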

Sequence of Corticotropin-releasing factor receptor 2 (Mus musculus) (Q60748 whole entry, looked up): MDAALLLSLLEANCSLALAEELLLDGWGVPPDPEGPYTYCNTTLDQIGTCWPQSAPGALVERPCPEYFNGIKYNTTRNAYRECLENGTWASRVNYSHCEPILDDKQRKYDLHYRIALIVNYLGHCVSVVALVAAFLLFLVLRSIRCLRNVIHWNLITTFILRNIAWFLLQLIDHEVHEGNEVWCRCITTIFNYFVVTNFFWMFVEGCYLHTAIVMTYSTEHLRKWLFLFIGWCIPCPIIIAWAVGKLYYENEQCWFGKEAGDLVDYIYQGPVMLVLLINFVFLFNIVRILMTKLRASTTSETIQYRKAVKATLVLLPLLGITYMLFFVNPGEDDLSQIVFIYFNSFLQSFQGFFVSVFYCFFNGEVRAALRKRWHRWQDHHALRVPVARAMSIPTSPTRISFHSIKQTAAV

As for `CCCC[C@H](NC(=O)[C@H](CCCCN)NC(=O)[C@H](CCCN=C(N)N)NC(=O)[C@H](CC(C)C)NC(=O)[C@](C)(CC(C)C)NC(=O)[C@H](Cc1c[nH]cn1)NC(=O)[C@@H](Cc1ccccc1)NC(=O)[C@H](CO)NC(=O)[C@H](CC(C)C)NC(=O)[C@H](CC(=O)O)NC(C)=O)C(=O)N[C@H](C(=O)N[C@@H](CCC(=O)O)C(=O)N[C@H](C(=O)N[C@@H](CCC(=O)O)C(=O)N[C@@H](CCCCN)C(=O)N[C@@H](CCC(N)=O)C(=O)N[C@@H](CCC(=O)O)C(=O)N[C@@H](CCCCN)C(=O)N[C@@H](CCC(=O)O)C(=O)N[C@@H](CCCCN)C(=O)N[C@@H](CCC(N)=O)C(=O)N[C@@H](CCC(N)=O)C(=O)N[C@@H](C)C(=O)N[C@@H](C)C(=O)N[C@@H](CC(N)=O)C(=O)N[C@@H](CC(N)=O)C(=O)N[C@@H](CCCN=C(N)N)C(=O)N[C@@H](CC(C)C)C(=O)N[C@@H](CC(C)C)C(=O)N[C@@H](CC(C)C)C(=O)N[C@@H](CC(=O)O)C(=O)N[C@@](C)(CC(C)C)C(=O)N[C@H](C(N)=O)[C@@H](C)CC)[C@@H](C)CC)[C@@H](C)CC`, the half-maximal inhibitory concentration (IC50) in test [1] was determined as 0.42 nM; in test [2], 18.4 nM.
On to `CCCC[C@H](NC(=O)[C@H](CCCCN)NC(=O)[C@H](CCCN=C(N)N)NC(=O)[C@H](CC(C)C)NC(=O)[C@](C)(CC(C)C)NC(=O)[C@H](Cc1c[nH]cn1)NC(=O)[C@@H](Cc1ccccc1)NC(=O)[C@H](CO)NC(=O)[C@H](CC(C)C)NC(=O)[C@H](CC(=O)O)NC(C)=O)C(=O)N[C@H](C(=O)N[C@@H](CCC(=O)O)C(=O)N[C@H](C(=O)N[C@@H](CCC(=O)O)C(=O)N[C@@H](CCCCN)C(=O)N[C@@H](CCC(N)=O)C(=O)N[C@@H](CCC(=O)O)C(=O)N[C@@H](CCCCN)C(=O)N[C@@H](CCC(=O)O)C(=O)N[C@@H](CCCCN)C(=O)N[C@H]1CCC(=O)NCCCC[C@@H](C(=O)N[C@@H](CC(N)=O)C(=O)N[C@@H](CC(N)=O)C(=O)N[C@@H](CCCN=C(N)N)C(=O)N[C@@H](CC(C)C)C(=O)N[C@@H](CC(C)C)C(=O)N[C@@H](CC(C)C)C(=O)N[C@@H](CC(=O)O)C(=O)N[C@@](C)(CC(C)C)C(=O)N[C@H](C(N)=O)[C@@H](C)CC)NC(=O)[C@H](C)NC(=O)[C@H](CCC(N)=O)NC1=O)[C@@H](C)CC)[C@@H](C)CC`, for which the IC50 stood at 0.57 nM in test [1] and 7.7 nM in test [2].
The like results for `CCCC[C@H](NC(=O)[C@H](CCCCN)NC(=O)[C@H](CCCN=C(N)N)NC(=O)[C@H](CC(C)C)NC(=O)[C@](C)(CC(C)C)NC(=O)[C@H](Cc1c[nH]cn1)NC(=O)[C@@H](Cc1ccccc1)NC(=O)[C@H](CO)NC(=O)[C@H](CC(C)C)NC(=O)[C@H](CC(=O)O)NC(C)=O)C(=O)N[C@H](C(=O)N[C@@H](CCC(=O)O)C(=O)N[C@H](C(=O)N[C@@H](CCC(=O)O)C(=O)N[C@@H](CCCCN)C(=O)N[C@@H](CCC(N)=O)C(=O)N[C@@H](CCC(=O)O)C(=O)N[C@@H](CCCCN)C(=O)N[C@@H](CCC(=O)O)C(=O)N[C@H]1CCC(=O)NCCCC[C@@H](C(=O)N[C@@H](C)C(=O)N[C@@H](CC(N)=O)C(=O)N[C@@H](CC(N)=O)C(=O)N[C@@H](CCCN=C(N)N)C(=O)N[C@@H](CC(C)C)C(=O)N[C@@H](CC(C)C)C(=O)N[C@@H](CC(C)C)C(=O)N[C@@H](CC(=O)O)C(=O)N[C@@](C)(CC(C)C)C(=O)N[C@H](C(N)=O)[C@@H](C)CC)NC(=O)[C@H](CCC(N)=O)NC(=O)[C@H](CCC(N)=O)NC1=O)[C@@H](C)CC)[C@@H](C)CC` were, in that order, 1.3 nM and 45 nM.
The like results for `CCCC[C@H](NC(=O)[C@H](CCCCN)NC(=O)[C@H](CCCN=C(N)N)NC(=O)[C@H](CC(C)C)NC(=O)[C@](C)(CC(C)C)NC(=O)[C@H](Cc1c[nH]cn1)NC(=O)[C@@H](Cc1ccccc1)NC(=O)[C@H](CO)NC(=O)[C@H](CC(C)C)NC(=O)[C@H](CC(=O)O)NC(C)=O)C(=O)N[C@H](C(=O)N[C@@H](CCC(=O)O)C(=O)N[C@H](C(=O)N[C@@H](CCC(=O)O)C(=O)N[C@@H](CCCCN)C(=O)N[C@@H](CCC(N)=O)C(=O)N[C@@H](CCC(=O)O)C(=O)N[C@@H](CCCCN)C(=O)N[C@@H](CCC(=O)O)C(=O)N[C@@H](CCCCN)C(=O)N[C@@H](CCC(N)=O)C(=O)N[C@@H](CCC(N)=O)C(=O)N[C@@H](C)C(=O)N[C@@H](C)C(=O)N[C@@H](CC(N)=O)C(=O)N[C@@H](CC(N)=O)C(=O)N[C@H]1CCC(=O)NCCCC[C@@H](C(=O)N[C@@H](CC(=O)O)C(=O)N[C@@](C)(CC(C)C)C(=O)N[C@H](C(N)=O)[C@@H](C)CC)NC(=O)[C@H](CC(C)C)NC(=O)[C@H](CC(C)C)NC1=O)[C@@H](C)CC)[C@@H](C)CC` were, in that order, 17.8 nM and greater than 100 nM.
For the compound `CCCC[C@H](NC(=O)[C@H](CCCCN)NC(=O)[C@H](CCCN=C(N)N)NC(=O)[C@H](CC(C)C)NC(=O)[C@](C)(CC(C)C)NC(=O)[C@H](Cc1c[nH]cn1)NC(=O)[C@@H](Cc1ccccc1)NC(=O)[C@H](CO)NC(=O)[C@H](CC(C)C)NC(=O)[C@H](CC(=O)O)NC(C)=O)C(=O)N[C@H](C(=O)N[C@@H](CCC(=O)O)C(=O)N[C@H](C(=O)N[C@@H](CCC(=O)O)C(=O)N[C@@H](CCCCN)C(=O)N[C@@H](CCC(N)=O)C(=O)N[C@@H](CCC(=O)O)C(=O)N[C@@H](CCCCN)C(=O)N[C@@H](CCC(=O)O)C(=O)N[C@@H](CCCCN)C(=O)N[C@@H](CCC(N)=O)C(=O)N[C@@H](CCC(N)=O)C(=O)N[C@@H](C)C(=O)N[C@@H](C)C(=O)N[C@@H](CC(N)=O)C(=O)N[C@H]1CCC(=O)NCCCC[C@@H](C(=O)N[C@@H](CC(C)C)C(=O)N[C@@H](CC(=O)O)C(=O)N[C@@](C)(CC(C)C)C(=O)N[C@H](C(N)=O)[C@@H](C)CC)NC(=O)[C@H](CC(C)C)NC(=O)[C@H](CCCN=C(N)N)NC1=O)[C@@H](C)CC)[C@@H](C)CC`, the IC50 in test [1] and in test [2] was greater than 100 nM in each case.
In the case of `CCCC[C@H](NC(=O)[C@H](CCCCN)NC(=O)[C@H](CCCN=C(N)N)NC(=O)[C@H](CC(C)C)NC(=O)[C@](C)(CC(C)C)NC(=O)[C@H](Cc1c[nH]cn1)NC(=O)[C@@H](Cc1ccccc1)NC(=O)[C@H](CO)NC(=O)[C@H](CC(C)C)NC(=O)[C@H](CC(=O)O)NC(C)=O)C(=O)N[C@H](C(=O)N[C@@H](CCC(=O)O)C(=O)N[C@H](C(=O)N[C@@H](CCC(=O)O)C(=O)N[C@@H](CCCCN)C(=O)N[C@@H](CCC(N)=O)C(=O)N[C@@H](CCC(=O)O)C(=O)N[C@@H](CCCCN)C(=O)N[C@@H](CCC(=O)O)C(=O)N[C@@H](CCCCN)C(=O)N[C@@H](CCC(N)=O)C(=O)N[C@@H](CCC(N)=O)C(=O)N[C@@H](C)C(=O)N[C@@H](C)C(=O)N[C@@H](CCC(N)=O)C(=O)N[C@@H](CC(N)=O)C(=O)N[C@@H](CCCN=C(N)N)C(=O)N[C@@H](CCCCNC(C)=O)C(=O)N[C@@H](CC(C)C)C(=O)N[C@@H](CC(C)C)C(=O)N[C@@H](CC(=O)O)C(=O)N[C@@](C)(CC(C)C)C(=O)N[C@H](C(N)=O)[C@@H](C)CC)[C@@H](C)CC)[C@@H](C)CC`, the 50% inhibitory concentration (IC50) in test [1] worked out at 0.51 nM; in test [2] it was 3.4 nM.
The like results for `CCCC[C@H](NC(=O)[C@H](CCCCN)NC(=O)[C@H](CCCN=C(N)N)NC(=O)[C@H](CC(C)C)NC(=O)[C@](C)(CC(C)C)NC(=O)[C@H](Cc1c[nH]cn1)NC(=O)[C@@H](Cc1ccccc1)NC(=O)[C@H](CO)NC(=O)[C@H](CC(C)C)NC(=O)[C@H](CC(=O)O)NC(C)=O)C(=O)N[C@H](C(=O)N[C@@H](CCC(=O)O)C(=O)N[C@H](C(=O)N[C@@H](CCC(=O)O)C(=O)N[C@@H](CCCCN)C(=O)N[C@@H](CCC(N)=O)C(=O)N[C@@H](CCC(=O)O)C(=O)N[C@@H](CCCCN)C(=O)N[C@@H](CCC(=O)O)C(=O)N[C@@H](CCCCN)C(=O)N[C@@H](CCC(N)=O)C(=O)N[C@@H](CCC(N)=O)C(=O)N[C@@H](C)C(=O)N[C@@H](C)C(=O)N[C@H]1CCC(=O)NCCCC[C@@H](C(=O)N[C@@H](CC(C)C)C(=O)N[C@@H](CC(C)C)C(=O)N[C@@H](CC(=O)O)C(=O)N[C@@](C)(CC(C)C)C(=O)N[C@H](C(N)=O)[C@@H](C)CC)NC(=O)[C@H](CCCN=C(N)N)NC(=O)[C@H](CC(N)=O)NC1=O)[C@@H](C)CC)[C@@H](C)CC` were, in that order, 0.61 nM and 5.9 nM.
In the same order, the values of `CCCC[C@H](NC(=O)[C@H](CCCCN)NC(=O)[C@H](CCCN=C(N)N)NC(=O)[C@H](CC(C)C)NC(=O)[C@](C)(CC(C)C)NC(=O)[C@H](Cc1c[nH]cn1)NC(=O)[C@@H](Cc1ccccc1)NC(=O)[C@H](CO)NC(=O)[C@H](CC(C)C)NC(=O)[C@H](CC(=O)O)NC(C)=O)C(=O)N[C@H](C(=O)N[C@@H](CCC(=O)O)C(=O)N[C@H](C(=O)N[C@@H](CCC(=O)O)C(=O)N[C@@H](CCCCN)C(=O)N[C@@H](CCC(N)=O)C(=O)N[C@@H](CCC(=O)O)C(=O)N[C@@H](CCCCN)C(=O)N[C@@H](CCC(=O)O)C(=O)N[C@@H](CCCCN)C(=O)N[C@@H](CCC(N)=O)C(=O)N[C@H]1CCC(=O)NCCCC[C@@H](C(=O)N[C@@H](CC(N)=O)C(=O)N[C@@H](CCCN=C(N)N)C(=O)N[C@@H](CC(C)C)C(=O)N[C@@H](CC(C)C)C(=O)N[C@@H](CC(C)C)C(=O)N[C@@H](CC(=O)O)C(=O)N[C@@](C)(CC(C)C)C(=O)N[C@H](C(N)=O)[C@@H](C)CC)NC(=O)[C@H](C)NC(=O)[C@H](C)NC1=O)[C@@H](C)CC)[C@@H](C)CC` are 1.2 nM and 0.24 nM.
